Experimental data from ChEMBL document CHEMBL1145787, “Synthesis and structure-activity relationship of N-substituted 4-arylsulfonylpiperidine-4-hydroxamic acids as novel, orally active matrix metalloproteinase inhibitors for the treatment of osteoarthritis” (J Med Chem, 2003).

Assays:
[1] = Total clearance of compound was determined in dog at 5 mg/kg intravenously admn.; type: ADME, organism-based, Canis lupus familiaris; design: dose 5 mg/kg, route intravenous; details: in vivo, iv, read-out: CLT
Outline: (§1)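 Single iv dose of 5 mg/kg in Sprague–Dawley rats, New Zealand rabbits, Beagle dogs and Cynomolgus monkeys. Mean plasma pharmacokinetics: C0 is the concentration at T=0, Vdss the volume of distribution at steady state, and CLT the total clearance.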

Oryctolagus cuniculus = test: Effect of compound on cartilage in surgically induced osteoarthritis (OA) model in rabbit at 25 mg/kg, value are relative to activity of RS-130830 (7.9+/-1.5) at 25 mg/kg; type: ADME, organism-based, Cartilage tissue; details: in vivo
Outline: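 Rabbits had anterior cruciate ligament transection plus meniscectomy in one knee, with sham surgery on the contralateral knee. From day 10 after surgery, groups of 12 were dosed once daily by oral gavage with vehicle, test compound or the RS-130830 reference for 4 weeks. Knee joints were then collected and scored for gross pathological changes by blinded investigators.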

[2] = molecular target: Matrix metalloproteinase-9 (Homo sapiens, UniProt P14780); test: In vitro inhibitory activity against matrix metalloprotease-9.
[3] = Maximum plasma concentration of compound was determined in dog at 25 mg/kg orally; type: ADME, organism-based, Canis lupus familiaris; design: dose 25 mg/kg, route oral; details: po
Outline: (§2)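 Single oral dose of 25 mg/kg in Sprague–Dawley rats, New Zealand rabbits, Beagle dogs and Cynomolgus monkeys. Mean plasma pharmacokinetics; Cmax is the maximum plasma concentration and Tmax is the time of peak concentration.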

[4] = Total clearance of compound was determined in rat at 5 mg/kg intravenously admn.; type: ADME, organism-based; design: dose 5 mg/kg, route intravenous; details: in vivo, iv, read-out: CLT; outline: as §1
[5] = Area under concentration-time curve of compound was determined in dog at 5 mg/kg intravenously admn.; type: ADME, organism-based, Canis lupus familiaris; design: dose 5 mg/kg, route intravenous; details: in vivo, iv, read-out: AUC 0
Outline: (§3)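 Single-dose PK in Sprague–Dawley rats, New Zealand rabbits, Beagle dogs and cynomolgus monkeys. Dosing was 25 mg/kg oral or 5 mg/kg iv. Plasma concentration–time profiles gave the apparent elimination half-life (T1/2) and the area under the concentration–time curve (AUC). Parameters are reported as means.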

[6] = Time of peak concentration of compound was determined in dog at 25 mg/kg orally; type: ADME, organism-based, Canis lupus familiaris; design: dose 25 mg/kg, route oral; details: in vivo, po; outline: as §2
Matrilysin = molecular target: T1, Matrilysin (Homo sapiens, UniProt P09237); test: Inhibition of Matrix metalloprotease-7
T1 sequence (P09237 whole entry): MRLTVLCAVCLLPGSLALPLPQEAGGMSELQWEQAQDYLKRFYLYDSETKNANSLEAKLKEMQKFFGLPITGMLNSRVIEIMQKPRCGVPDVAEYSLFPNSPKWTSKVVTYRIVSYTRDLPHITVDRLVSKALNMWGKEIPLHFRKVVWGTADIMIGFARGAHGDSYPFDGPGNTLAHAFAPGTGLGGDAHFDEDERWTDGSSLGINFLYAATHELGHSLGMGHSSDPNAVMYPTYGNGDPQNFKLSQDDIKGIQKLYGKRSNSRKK
Outline: (§4)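 Each inhibitor concentration was tested in triplicate. IC50 came from a four-parameter logistic fit of data within a single experiment and is reported as the mean of the triplicate values.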

[7] = In vivo inhibition of Matrix metalloprotease enzyme by Sponge-wrapped cartilage assay, compared to activity of RS-130830 (20+/-2) at 5 mg/kg. po. bid; type: functional
[8] = Volume of distribution at steady state of compound was determined in rat at 5 mg/kg intravenously admn.; type: ADME, organism-based; design: dose 5 mg/kg, route intravenous; details: in vivo, iv, read-out: Vdss; outline: as §1
Neutrophil collagenase = Neutrophil collagenase (Homo sapiens, UniProt P22894); test: Inhibition of Matrix metalloprotease-8; outline: as §4
[9] = Area under concentration-time curve of compound was determined in monkey at 25 mg/kg orally; type: ADME, organism-based; design: dose 25 mg/kg, route oral; details: simiiformes, in vivo, po; outline: as §3
[10] = Oral bioavailability of compound was determined in rabbit at 25 mg/kg orally; type: ADME, organism-based, Oryctolagus cuniculus; details: in vivo, read-out: Bioavailabiility
[11] = Area under concentration-time curve of compound was determined in monkey at 5 mg/kg intravenously admn.; type: ADME, organism-based; design: dose 5 mg/kg, route intravenous; details: simiiformes, in vivo, iv, read-out: AUC 0; outline: as §3
[12] = Volume of distribution at steady state of compound was determined in dog at 5 mg/kg intravenously admn.; type: ADME, organism-based, Canis lupus familiaris; design: dose 5 mg/kg, route intravenous; details: in vivo, iv, read-out: Vdss; outline: as §1
[13] = Oral bioavailability of compound was determined in dog at 25 mg/kg orally; type: ADME, organism-based, Canis lupus familiaris; details: in vivo, read-out: Bioavailabiility
[14] = Time of peak concentration of compound was determined in monkey at 25 mg/kg orally; type: ADME, organism-based; design: dose 25 mg/kg, route oral; details: simiiformes, in vivo, po; outline: as §2
[15] = Area under concentration-time curve of compound was determined in rabbit at 25 mg/kg orally; type: ADME, organism-based, Oryctolagus cuniculus; design: dose 25 mg/kg, route oral; details: in vivo, po; outline: as §3
[16] = Apparent elimination half life of compound was determined in rabbit at 25 mg/kg orally; type: ADME, organism-based, Oryctolagus cuniculus; design: dose 25 mg/kg, route oral; details: in vivo, po; outline: as §3
[17] = Peak concentration of compound at Time = 0 was determined in rabbit at 5 mg/kg intravenously admn.; type: ADME, organism-based, Oryctolagus cuniculus; design: dose 5 mg/kg, route intravenous; details: in vivo, iv; outline: as §1
[18] = Time of peak concentration of compound was determined in rat at 25 mg/kg orally; type: ADME, organism-based; design: dose 25 mg/kg, route oral; details: in vivo, po; outline: as §2
[19] = molecular target: Matrix metalloproteinase-14 (Homo sapiens, UniProt P50281); test: Inhibition of Matrix metalloprotease-14
Outline: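 Inhibitor concentrations run in triplicate; IC50 from a four-parameter logistic fit within a single experiment, reported as the mean of triplicate values.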

[20] = Apparent elimination half life of compound was determined in rat at 25 mg/kg orally; type: ADME, organism-based; design: dose 25 mg/kg, route oral; details: in vivo, po; outline: as §3
[21] = Apparent elimination half life of compound was determined in dog at 25 mg/kg orally; type: ADME, organism-based, Canis lupus familiaris; design: dose 25 mg/kg, route oral; details: in vivo, po; outline: as §3
[22] = Apparent elimination half life of compound was determined in rat at 5 mg/kg intravenously admn.; type: ADME, organism-based; design: dose 5 mg/kg, route intravenous; details: in vivo, iv; outline: as §3
[23] = Apparent elimination half life of compound was determined in dogt at 5 mg/kg intravenously admn.; type: ADME, organism-based, Canis lupus familiaris; design: dose 5 mg/kg, route intravenous; details: dog, in vivo, iv; outline: as §3

Matrix metalloproteinase-9, sequence (P14780 whole entry): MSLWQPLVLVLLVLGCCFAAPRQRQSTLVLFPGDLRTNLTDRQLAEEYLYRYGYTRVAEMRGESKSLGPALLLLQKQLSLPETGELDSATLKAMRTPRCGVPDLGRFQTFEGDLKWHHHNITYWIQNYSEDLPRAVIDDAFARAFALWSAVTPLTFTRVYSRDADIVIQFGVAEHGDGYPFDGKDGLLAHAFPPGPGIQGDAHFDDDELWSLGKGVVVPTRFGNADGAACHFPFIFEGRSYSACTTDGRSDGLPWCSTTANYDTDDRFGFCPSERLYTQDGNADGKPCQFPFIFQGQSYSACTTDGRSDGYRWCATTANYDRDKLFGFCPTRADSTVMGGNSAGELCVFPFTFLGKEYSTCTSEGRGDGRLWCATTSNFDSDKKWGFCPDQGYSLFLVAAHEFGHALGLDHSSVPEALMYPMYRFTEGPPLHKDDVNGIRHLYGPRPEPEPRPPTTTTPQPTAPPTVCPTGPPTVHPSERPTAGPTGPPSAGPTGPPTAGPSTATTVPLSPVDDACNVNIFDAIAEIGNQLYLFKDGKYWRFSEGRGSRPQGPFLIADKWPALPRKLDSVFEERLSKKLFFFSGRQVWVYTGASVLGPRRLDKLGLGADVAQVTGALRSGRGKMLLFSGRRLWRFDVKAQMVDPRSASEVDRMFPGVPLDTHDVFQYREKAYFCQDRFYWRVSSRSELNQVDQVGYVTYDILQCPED
Neutrophil collagenase, sequence (P22894 whole entry): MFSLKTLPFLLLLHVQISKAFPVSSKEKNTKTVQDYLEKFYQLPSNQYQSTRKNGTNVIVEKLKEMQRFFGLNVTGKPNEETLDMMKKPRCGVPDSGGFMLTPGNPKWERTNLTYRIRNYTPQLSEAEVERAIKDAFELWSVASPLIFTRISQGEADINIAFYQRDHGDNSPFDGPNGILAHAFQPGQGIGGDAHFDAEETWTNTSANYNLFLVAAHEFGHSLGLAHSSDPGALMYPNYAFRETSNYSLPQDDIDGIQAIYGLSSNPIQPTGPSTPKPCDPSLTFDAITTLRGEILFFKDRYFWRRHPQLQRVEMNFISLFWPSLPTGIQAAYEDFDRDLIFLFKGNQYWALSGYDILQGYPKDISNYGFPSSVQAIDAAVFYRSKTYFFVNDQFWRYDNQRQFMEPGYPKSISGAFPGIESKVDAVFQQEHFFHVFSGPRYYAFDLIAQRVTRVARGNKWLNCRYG

## O=C(NO)C1(S(=O)(=O)c2ccc(Oc3ccc(Cl)cc3)cc2)CCN(Cc2ccccc2)CC1
[1]
  clearance: 0.1 mL/min/kg
Oryctolagus cuniculus
  Average gross pathology scores+/- SE: 6.8
[2]
  IC50: 1 nM
[3]
  Cmax: 96.3 µg/mL
[4]
  clearance: 0.3 mL/min/kg
[5]
  AUC: 786 µg·h/mL
[6]
  Tmax: 3.5 h
Matrilysin
  IC50: 925 nM
[7]
  inhibition in vivo at 5 mg/kg: 53%
[8]
  Vd: 0.1 L/kg
Neutrophil collagenase
  IC50: 1 nM
[9]
  AUC: 1410 µg·h/mL
[10]
  bioavailability: 11%
[11]
  AUC: 1510 µg·h/mL
[12]
  Vd: 0.1 L/kg
[13]
  bioavailability: 47%
[14]
  Tmax: 5.7 h
[15]
  AUC: 363 µg·h/mL
[16]
  half-life: 7.14 h
[17]
  C0: 126 µg/mL
[18]
  Tmax: 1.5 h
[19]
  IC50: 7 nM
[20]
  half-life: 10.7 h
[21]
  half-life: 17.6 h
[22]
  half-life: 4.4 h
[23]
  half-life: 13.5 h
